Measurements as given in ChEMBL document CHEMBL1156239, “Synthesis, anticonvulsant and antimicrobial activities of some new 2-acetylnaphthalene derivatives” (Bioorg Med Chem, 2010).
In brackets after ≈: the same amount, converted by molar mass. Activity calls are given as the source filed them. The rule behind the calls is not given here.

Columns and labels:
[1] = test system: Enterococcus faecalis; assay: Antibacterial activity against Enterococcus faecalis ATCC 29212 after 24 hrs by broth microdilution method; format: functional; details: ATCC 29212, 24 h
Procedure, shortened: (§1)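 Broth microdilution in Mueller Hinton broth; compound stocks in DMSO, diluted into test medium. Plates incubated at 35 °C and read visually after 24 h. MIC taken as lowest concentration preventing visible growth. Ampicillin reference.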

[2] = test system: Mus musculus; assay: Anticonvulsant activity in CF1 mouse assessed as inhibition of maximal electroshock-induced seizures at 300 mg/kg, ip after 4 hrs; format: functional, organism-based; parameters: dose 300 mg/kg
Procedure, shortened: (§2)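 Male albino CF#1 mice (18–25.5 g), compound suspended in 0.5% methylcellulose, given ip 0.5 h or 4 h before test. Eyes treated with 0.5% tetracaine HCl in saline; corneal-type MES at 60 Hz, 50 mA for 0.2 s; protection scored as animals protected/tested.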

[3] = test system: Rattus norvegicus; assay: Anticonvulsant activity in Sprague-Dawley rat assessed as inhibition of maximal electroshock-induced seizures at 30 mg/kg, po after 0.5 hrs; format: functional, organism-based; parameters: dose 30 mg/kg
Procedure, shortened: (§3)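 Male albino Sprague-Dawley rats (105–130 g) given a single oral 30 mg/kg dose suspended in 0.5% methylcellulose; MES (60 Hz, 150 mA, 0.2 s, tetracaine-anesthetized eyes) at 0.25, 0.5, 1, 2 and 4 h; 4 rats per time point; scored protected/tested.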

[4] = test system: Candida parapsilosis; assay: Antifungal activity against Candida parapsilosis ATCC 22019 after 48 hrs by broth microdilution method; format: functional; details: Lodderomyces parapsilosis, ATCC 22019, 48 h
[5] = test system: Rattus norvegicus; assay: Neurotoxicity in Sprague-Dawley rat at 30 mg/kg, po after 1 hr by rotarod test; format: toxicity, organism-based; parameters: dose 30 mg/kg, route oral; details: in vivo
[6] = test system: Mus musculus; assay: Neurotoxicity in CF1 mouse at 100 mg/kg, ip after 4 hrs by rotarod test; format: toxicity, organism-based; parameters: dose 100 mg/kg, route intraperitoneal; details: in vivo
Procedure, shortened: (§4)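 Male albino CF#1 mice (18–25.5 g) dosed ip with compound suspended in 0.5% methylcellulose, 0.5 h or 4 h before testing; neurotoxicity assessed by rotarod, scored as number toxic/number tested.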

[7] = test system: Mus musculus; assay: Anticonvulsant activity in CF1 mouse assessed as inhibition of maximal electroshock-induced seizures at 30 mg/kg, ip after 0.5 hrs; format: functional, organism-based; parameters: dose 30 mg/kg; procedure, shortened: as §2
[8] = test system: Mus musculus; assay: Anticonvulsant activity in CF1 mouse assessed as inhibition of maximal electroshock-induced seizures at 300 mg/kg, ip after 0.5 hrs; format: functional, organism-based; parameters: dose 300 mg/kg; procedure, shortened: as §2
[9] = test system: Rattus norvegicus; assay: Neurotoxicity in Sprague-Dawley rat at 30 mg/kg, po after 0.5 hrs by rotarod test; format: toxicity, organism-based; parameters: dose 30 mg/kg, route oral; details: in vivo
[10] = test system: Pichia kudriavzevii; assay: Antifungal activity against Candida krusei ATCC 6258 after 48 hrs by broth microdilution method; format: functional; details: ATCC 6258, 48 h
[11] = test system: Mus musculus; assay: Anticonvulsant activity in CF1 mouse assessed as inhibition of maximal electroshock-induced seizures at 100 mg/kg, ip after 4 hrs; format: functional, organism-based; parameters: dose 100 mg/kg; procedure, shortened: as §2
[12] = test system: Escherichia coli; assay: Antibacterial activity against Escherichia coli ATCC 25922 after 24 hrs by broth microdilution method; format: functional; details: ATCC 25922, 24 h; procedure, shortened: as §1
[13] = test system: Staphylococcus aureus; assay: Antibacterial activity against Staphylococcus aureus ATCC 25923 after 24 hrs by broth microdilution method; format: functional; details: ATCC 25923, 24 h; procedure, shortened: as §1
[14] = test system: Pseudomonas aeruginosa; assay: Antibacterial activity against Pseudomonas aeruginosa ATCC 27853 after 24 hrs by broth microdilution method; format: functional; details: ATCC 27853, 24 h; procedure, shortened: as §1
[15] = test system: Rattus norvegicus; assay: Neurotoxicity in Sprague-Dawley rat at 30 mg/kg, po after 0.25 hrs by rotarod test; format: toxicity, organism-based; parameters: dose 30 mg/kg, route oral; details: in vivo
[16] = test system: Rattus norvegicus; assay: Neurotoxicity in Sprague-Dawley rat at 30 mg/kg, po after 4 hrs by rotarod test; format: toxicity, organism-based; parameters: dose 30 mg/kg, route oral; details: in vivo
[17] = test system: Mus musculus; assay: Anticonvulsant activity in CF1 mouse assessed as inhibition of maximal electroshock-induced seizures at 100 mg/kg, ip after 0.5 hrs; format: functional, organism-based; parameters: dose 100 mg/kg; procedure, shortened: as §2
[18] = test system: Mus musculus; assay: Neurotoxicity in CF1 mouse assessed as muscle spasms at 300 mg/kg, ip after 0.5 hrs by rotarod test; format: toxicity, organism-based, Muscle tissue; parameters: dose 300 mg/kg, route intraperitoneal; details: in vivo
[19] = test system: Mus musculus; assay: Neurotoxicity in CF1 mouse assessed as clonic seizures at 300 mg/kg, ip after 0.5 hrs by rotarod test; format: toxicity, organism-based; parameters: dose 300 mg/kg, route intraperitoneal; details: in vivo
[20] = test system: Rattus norvegicus; assay: Neurotoxicity in Sprague-Dawley rat at 30 mg/kg, po after 2 hrs by rotarod test; format: toxicity, organism-based; parameters: dose 30 mg/kg, route oral; details: in vivo
[21] = test system: Mus musculus; assay: Anticonvulsant activity in CF1 mouse assessed as inhibition of maximal electroshock-induced seizures at 30 mg/kg, ip after 4 hrs; format: functional, organism-based; parameters: dose 30 mg/kg; procedure, shortened: as §2
[22] = test system: Mus musculus; assay: Neurotoxicity in CF1 mouse assessed as ability to grasp rotarod at 300 mg/kg, ip after 0.5 hrs by rotarod test; format: toxicity, organism-based; parameters: dose 300 mg/kg, route intraperitoneal; details: in vivo; procedure, shortened: as §4
[23] = test system: Mus musculus; assay: Neurotoxicity in CF1 mouse at 30 mg/kg, ip after 4 hrs by rotarod test; format: toxicity, organism-based; parameters: dose 30 mg/kg, route intraperitoneal; details: in vivo; procedure, shortened: as §4
[24] = test system: Rattus norvegicus; assay: Anticonvulsant activity in Sprague-Dawley rat assessed as inhibition of maximal electroshock-induced seizures at 30 mg/kg, po after 1 hr; format: functional, organism-based; parameters: dose 30 mg/kg; procedure, shortened: as §3
[25] = test system: Rattus norvegicus; assay: Anticonvulsant activity in Sprague-Dawley rat assessed as inhibition of maximal electroshock-induced seizures at 30 mg/kg, po after 4 hrs; format: functional, organism-based; parameters: dose 30 mg/kg; procedure, shortened: as §3
[26] = test system: Mus musculus; assay: Neurotoxicity in CF1 mouse at 300 mg/kg, ip after 4 hrs by rotarod test; format: toxicity, organism-based; parameters: dose 300 mg/kg, route intraperitoneal; details: in vivo; procedure, shortened: as §4
[27] = test system: Rattus norvegicus; assay: Anticonvulsant activity in Sprague-Dawley rat assessed as inhibition of maximal electroshock-induced seizures at 30 mg/kg, po after 0.25 hrs; format: functional, organism-based; parameters: dose 30 mg/kg; procedure, shortened: as §3
[28] = test system: Mus musculus; assay: Neurotoxicity in CF1 mouse at 30 mg/kg, ip after 0.5 hrs by rotarod test; format: toxicity, organism-based; parameters: dose 30 mg/kg, route intraperitoneal; details: in vivo; procedure, shortened: as §4
[29] = test system: Mus musculus; assay: Neurotoxicity in CF1 mouse assessed as mortality at 300 mg/kg, ip after 0.5 hrs by rotarod test; format: toxicity, organism-based; parameters: dose 300 mg/kg, route intraperitoneal; details: in vivo
Procedure, shortened: (§5)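 Male albino CF#1 mice (18–25.5 g), free access to food and water except during testing, under NINDS Anticonvulsant Screening Program procedures. Compounds were suspended in 0.5% methylcellulose and given ip. Neurotoxicity was scored by rotarod 0.5 h and 4 h after dosing, at screening doses of 30, 100 or 300 mg/kg. Results are reported as affected/tested animals.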

[30] = test system: Mus musculus; assay: Neurotoxicity in CF1 mouse assessed as muscle spasms at 300 mg/kg, ip after 4 hrs by rotarod test; format: toxicity, organism-based, Muscle tissue; parameters: dose 300 mg/kg, route intraperitoneal; details: in vivo
[31] = test system: Rattus norvegicus; assay: Neurotoxicity in Sprague-Dawley rat at 30 mg/kg, ip after 0.5 hrs by rotarod test; format: toxicity, organism-based; parameters: dose 30 mg/kg, route intraperitoneal; details: in vivo
[32] = test system: Rattus norvegicus; assay: Neurotoxicity in Sprague-Dawley rat at 30 mg/kg, ip after 2 hrs by rotarod test; format: toxicity, organism-based; parameters: dose 30 mg/kg, route intraperitoneal; details: in vivo
[33] = test system: Mus musculus; assay: Neurotoxicity in CF1 mouse at 100 mg/kg, ip after 0.5 hrs by rotarod test; format: toxicity, organism-based; parameters: dose 100 mg/kg, route intraperitoneal; details: in vivo; procedure, shortened: as §4
[34] = test system: Rattus norvegicus; assay: Anticonvulsant activity in Sprague-Dawley rat assessed as inhibition of maximal electroshock-induced seizures at 30 mg/kg, ip; format: functional, organism-based; parameters: dose 30 mg/kg
[35] = test system: Rattus norvegicus; assay: Anticonvulsant activity in Sprague-Dawley rat assessed as inhibition of maximal electroshock-induced seizures at 30 mg/kg, ip after 0.5 hrs; format: functional, organism-based; parameters: dose 30 mg/kg
[36] = test system: Rattus norvegicus; assay: Neurotoxicity in Sprague-Dawley rat at 30 mg/kg, ip after 1 hr by rotarod test; format: toxicity, organism-based; parameters: dose 30 mg/kg, route intraperitoneal; details: in vivo
[37] = test system: Mus musculus; assay: Neurotoxicity in CF1 mouse assessed as ability to grasp rotarod at 300 mg/kg, ip after 4 hrs by rotarod test; format: toxicity, organism-based; parameters: dose 300 mg/kg, route intraperitoneal; details: in vivo; procedure, shortened: as §5

Row | MIC [1] [mg/L] | MIC [4] [mg/L] | MIC [10] [mg/L] | MIC [12] [mg/L] | MIC [13] [mg/L] | MIC [14] [mg/L] | SMILES | inhibition [2] | inhibition [3] | Activity [5] | Activity [6] | inhibition [7] | Activity [9] | Activity [15] | Activity [16] | inhibition [17] | Activity [18] | Activity [20] | inhibition [21] | Activity [22] | Activity [23] | other results
1 | 32 (≈ 93.5 µM) | 1020 (≈ 2990 µM) | 512 (≈ 1500 µM) | > 1020 | 8 (≈ 23.4 µM) | > 1020 | O=C(OC(Cn1ccnc1)c1ccc2ccccc2c1)c1ccccc1 (stereo not given) | inactive | inactive | Non-toxic | Non-toxic | inactive | Non-toxic | Non-toxic | Non-toxic | Active | Toxic | Non-toxic | inactive | Toxic | Non-toxic | inhibition [8]: Active; inhibition [11]: inactive; Activity [19]: Toxic; inhibition [24]: inactive; inhibition [25]: inactive
2 | 16 (≈ 43.9 µM) | 1020 (≈ 2810 µM) | 1020 (≈ 2810 µM) | > 1020 | 8 (≈ 21.9 µM) | > 1020 | CCCC(CCC)C(=O)OC(Cn1ccnc1)c1ccc2ccccc2c1 (stereo not given) | Active | inactive | Non-toxic | Non-toxic | inactive | Non-toxic | Non-toxic | Non-toxic | Active | Toxic | Non-toxic | inactive | Toxic | Non-toxic | Activity [30]: Toxic; Activity [31]: Non-toxic; inhibition [8]: Active; Activity [32]: Non-toxic; Activity [33]: Non-toxic; inhibition [34]: Active; inhibition [27]: inactive; inhibition [35]: Active; Activity [28]: Non-toxic; Activity [36]: Non-toxic; Activity [37]: Toxic; inhibition [25]: inactive

Row | SMILES | MIC [1] [mg/L] | MIC [4] [mg/L] | MIC [10] [mg/L] | MIC [12] [mg/L] | MIC [13] [mg/L] | MIC [14] [mg/L] | inhibition [2] | inhibition [3] | Activity [5] | Activity [6] | inhibition [7] | Activity [9] | Activity [15] | Activity [16] | inhibition [17] | Activity [18] | Activity [20] | inhibition [21] | Activity [22] | Activity [23] | other results
3 | CC(C)C(=O)OC(Cn1ccnc1)c1ccc2ccccc2c1 (stereo not given) | 128 (≈ 415 µM) | 256 (≈ 830 µM) | 256 (≈ 830 µM) | > 1020 | 16 (≈ 51.9 µM) | > 1020 | Active | – | Non-toxic | Non-toxic | Active | Non-toxic | Non-toxic | Non-toxic | Active | Toxic | Non-toxic | inactive | Toxic | Non-toxic | Activity [26]: Non-toxic; inhibition [27]: inactive; Activity [28]: Non-toxic; Activity [29]: Toxic
